Measured values from ChEMBL document CHEMBL2163342, “[18F](R)-5-chloro-1-(1-cyclopropyl-2-methoxyethyl)-3-(4-(2-fluoroethoxy)-2,5-dimethyl phenylamino)pyrazin-2(1H)-one: introduction of N3-phenylpyrazinones as potential CRF-R1 PET imaging agents” (Bioorg Med Chem Lett, 2012).

Tests used:
Liver microsomes [1] = experiment: Drug metabolism in rat liver microsomes assessed as compound depletion per mg of protein at 3 uM; type: ADME, Microsome
Method in brief: (§1)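 Liver microsomes (1 mg/ml protein) incubated with 3 µM compound and 1.3 mM NADPH at 37 °C in 100 mM sodium phosphate buffer, pH 7.4. Final solvent 0.015% DMSO, 0.985% acetonitrile. Stopped at 0 and 10 min, compound measured by LC/MS/MS. Reported as depletion rate, pmol/min/mg protein.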

Liver microsomes [2] = experiment: Drug metabolism in human liver microsomes assessed as compound depletion per mg of protein at 3 uM; type: ADME, Microsome; method in brief: as §1
[3] = molecular target: T1, Corticotropin-releasing factor receptor 1 (Rattus norvegicus, UniProt P35353); experiment: Displacement of [125I]-o-CRF from CRFR1 in rat frontal cortex after 2 hrs by gamma counter; type: tissue-based
T1 sequence (P35353 whole entry): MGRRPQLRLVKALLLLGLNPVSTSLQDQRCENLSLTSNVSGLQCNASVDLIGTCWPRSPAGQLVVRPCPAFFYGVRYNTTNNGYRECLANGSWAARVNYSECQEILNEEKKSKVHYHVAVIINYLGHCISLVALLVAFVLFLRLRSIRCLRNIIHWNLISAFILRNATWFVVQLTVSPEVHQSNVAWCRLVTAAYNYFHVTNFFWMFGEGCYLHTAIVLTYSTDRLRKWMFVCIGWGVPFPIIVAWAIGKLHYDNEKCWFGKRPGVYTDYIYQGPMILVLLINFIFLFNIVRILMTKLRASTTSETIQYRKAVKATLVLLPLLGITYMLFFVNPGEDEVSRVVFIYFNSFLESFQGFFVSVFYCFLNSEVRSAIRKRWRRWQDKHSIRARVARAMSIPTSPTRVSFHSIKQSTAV
Method in brief: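 Rat frontal cortex homogenate (25 µg/well), prepared in 50 mM HEPES pH 7.0, 10 mM MgCl2, 2 mM EGTA, protease inhibitors, 0.005% Triton X-100, bacitracin, 0.1% ovalbumin. Incubated with 150 pM [125I]-o-CRF and compounds for 2 h at 21 °C. Separated by rapid filtration on PEI-pretreated glass fiber filters, washed with ice-cold PBS/0.01% Triton X-100. Specific binding inhibition gives Ki.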

[4] = Octanol-phosphate buffer partition coefficient, log D of the compound at pH 7.4 by shake flask method; type: physicochemical
Method in brief: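 Shake-flask method. Octanol and 25 mM phosphate buffer (pH ~7.4) mixed and allowed to saturate overnight. Compound (1.0 mg in 1 mL octanol) added to 50 mL octanol-saturated buffer, shaken intensely 30–40 min, then layers left to separate. Each layer analysed twice by HPLC.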

[5] = Unbound fraction in rat plasma after 3 hrs by equilibrium dialysis method; type: ADME, cell-free
Method in brief: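 Equilibrium dialysis of rat plasma spiked with compound against isotonic phosphate buffer, 3 h at 37 °C. Buffer and plasma concentrations measured by LC/MS/MS. Unbound fraction taken as the buffer/plasma concentration ratio.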

[6] = molecular target: T2, Corticotropin-releasing factor receptor 1 (Homo sapiens, UniProt P34998); experiment: Binding affinity to CRFR1 by autoradiography
T2 sequence (P34998 whole entry): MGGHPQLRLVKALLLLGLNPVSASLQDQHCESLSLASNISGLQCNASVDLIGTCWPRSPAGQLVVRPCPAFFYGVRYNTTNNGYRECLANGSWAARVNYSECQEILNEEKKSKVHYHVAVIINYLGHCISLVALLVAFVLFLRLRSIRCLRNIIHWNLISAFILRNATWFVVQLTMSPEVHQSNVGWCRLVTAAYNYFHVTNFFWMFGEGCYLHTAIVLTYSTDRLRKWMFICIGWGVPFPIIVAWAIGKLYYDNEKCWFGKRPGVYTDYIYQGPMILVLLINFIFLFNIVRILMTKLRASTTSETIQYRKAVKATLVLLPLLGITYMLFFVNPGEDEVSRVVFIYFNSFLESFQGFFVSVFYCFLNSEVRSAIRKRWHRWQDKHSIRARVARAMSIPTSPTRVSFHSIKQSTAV
Method in brief: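 In vitro autoradiography on fresh 20 µm sagittal brain sections from adult male Sprague–Dawley rats. Sections preincubated 10 min in 50 mM HEPES, 10 mM MgCl2, EGTA, pH 7.4, then incubated with 1.3 nM [18F] radioligand at 22–24 °C for 40 min. Washed 2 min in ice-cold PBS, pH 7.4.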

[7] = Metabolic stability in baboon plasma assessed as compound remaining after 9 and 13 mins; type: ADME, cell-free; conditions: papio anubis, read-out: Stability
[8] = molecular target: T3, Corticotropin-releasing factor receptor 1 (Rattus norvegicus) (UniProt P35353); experiment: Binding affinity to CRFR1 in Sprague-Dawley rat neocortex at 1.3 nM after 40 mins by autoradiography; conditions: tested as the 18F-labelled form
T3 sequence (whole entry): T1 sequence (P35353 whole entry)
Method in brief: (§2)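 Fresh 20 µm-thick sagittal brain sections from adult male Sprague–Dawley rats. Sections were preincubated 10 min in 50 mM HEPES, 10 mM MgCl₂, […], pH 7.4, then incubated 40 min at 22–24 °C with 1.3 nM [¹⁸F]-radioligand (1.3 mCi/mL) in the same buffer. Slides were washed 2 min in ice-cold PBS (pH 7.4) and imaged by in vitro autoradiography.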

[9] = molecular target: T3, Corticotropin-releasing factor receptor 1 (Rattus norvegicus); experiment: Binding affinity to CRFR1 in Sprague-Dawley rat cerebellum at 1.3 nM after 40 mins by autoradiography; conditions: tested as the 18F-labelled form; method in brief: as §2
Blood = experiment: Drug uptake in rat blood measured at 15 and 60 mins; type: ADME, tissue-based; conditions: 1 h
Method in brief: (§3)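 Whole-body biodistribution of the [18F]-labelled radioligand in rats, formulated in 10% EtOH/saline. Tissues sampled at 15 and 60 min post-dose. Activity expressed as average % injected dose per gram.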

Brain [10] = experiment: Drug uptake in rat brain after 10 to 30 mins by microPET analysis; type: ADME, tissue-based; conditions: in vivo
Method in brief: (§4)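 In vivo microPET imaging of rat head and neck after dosing with the [18F] radioligand. Brain uptake followed from the first 10 min through 30 min on sagittal images. Skull bone uptake checked for defluorination.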

[11] = Drug uptake in rat tibia measured at 15 and 60 mins; type: ADME, tissue-based; conditions: in vivo, 1 h; method in brief: as §3
Heart = experiment: Drug uptake in rat heart measured at 15 and 60 mins; type: ADME, tissue-based; conditions: in vivo, 1 h; method in brief: as §3
Lung = experiment: Drug uptake in rat lung measured at 15 and 60 mins; type: ADME, tissue-based; conditions: in vivo, 1 h; method in brief: as §3
Muscle tissue = experiment: Drug uptake in rat muscle measured at 15 and 60 mins; type: ADME, tissue-based; conditions: in vivo, 1 h; method in brief: as §3
Intestine = experiment: Drug uptake in rat small intestine measured at 15 and 60 mins; type: ADME, tissue-based; conditions: in vivo, 1 h; method in brief: as §3
Kidney = experiment: Drug uptake in rat kidney measured at 15 and 60 mins; type: ADME, tissue-based; conditions: in vivo, 1 h; method in brief: as §3
Liver = experiment: Drug uptake in rat liver measured at 15 and 60 mins; type: ADME, tissue-based; conditions: in vivo, 1 h; method in brief: as §3
Spleen = experiment: Drug uptake in rat spleen measured at 15 and 60 mins; type: ADME, tissue-based; conditions: in vivo, 1 h; method in brief: as §3
Brain [12] = experiment: Drug uptake in rat brain up to 10 mins by microPET analysis; type: ADME, tissue-based; conditions: in vivo; method in brief: as §4
Brain [13] = experiment: Drug uptake in rat brain measured at 15 and 60 mins; type: ADME, tissue-based; conditions: in vivo, 1 h; method in brief: as §3

COC[C@@H](C1CC1)n1cc(Cl)nc(Nc2cc(C)c(OC)cc2C)c1=O
Drug metabolism (Liver microsomes [1]): 0.23 pmol/min
Drug metabolism (Liver microsomes [2]): 0.17 pmol/min

COCC(COC)n1cc(Cl)nc(Nc2c(Cl)cc(OC)cc2Cl)c1=O
IC50 [3]: 5 nM
logD [4]: 3.4
Drug metabolism (Liver microsomes [1]): 0.17 pmol/min
Drug metabolism (Liver microsomes [2]): 0.03 pmol/min

COC[C@@H](C)n1cc(Cl)nc(Nc2cc(C)c(OC)cc2C)c1=O
IC50 [3]: 0.88 nM
logD [4]: 3.4
Drug metabolism (Liver microsomes [1]): 0.19 pmol/min
Drug metabolism (Liver microsomes [2]): 0.06 pmol/min

COCC(COC)n1cc(Br)nc(Nc2c(C)cc(OCF)cc2C)c1=O
IC50 [3]: 4.3 nM
logD [4]: 2.9
fraction unbound at 3 h [5]: 0.03
Drug metabolism (Liver microsomes [1]): 0.26 pmol/min
Drug metabolism (Liver microsomes [2]): 0.22 pmol/min

COCC(COC)n1cc(Br)nc(Nc2cc(C)c(OC)cc2C)c1=O
IC50 [3]: 0.68 nM
logD [4]: 3.8
Drug metabolism (Liver microsomes [1]): 0.14 pmol/min
Drug metabolism (Liver microsomes [2]): 0.07 pmol/min

COCCN(CCO[11CH3])Cc1cc(C)nc2c(-c3ccc(Cl)cc3Cl)c(C)nn12 [[11C]DMP-696]
Ki [6]: 1.7 nM
remaining at 13 min [7]: 50%

COC[C@@H](C1CC1)n1cc(Cl)nc(Nc2cc(C)c(OCF)cc2C)c1=O
IC50 [3]: 4.1 nM
logD [4]: 3.1

CCCN(CCC)c1cc(C)nc2c(-c3ccc(N(C)[11CH3])nc3)c(C)nn12
Ki [6]: 1.7 nM
remaining at 13 min [7]: 50%

COCC(COC)n1cc(Cl)nc(Nc2c(Cl)cc(OCCF)cc2Cl)c1=O
IC50 [3]: 210 nM
logD [4]: 3.1
Drug metabolism (Liver microsomes [1]): 0.12 pmol/min
Drug metabolism (Liver microsomes [2]): 0.07 pmol/min

COC[C@@H](C1CC1)n1cc(Cl)nc(Nc2cc(C)c(OCCF)cc2C)c1=O
Activity [8]: 18%
IC50 [3]: 2.4 nM
logD [4]: 3.7
Activity [9]: 19%
Drug metabolism (Liver microsomes [1]): 0.12 pmol/min
Drug metabolism (Liver microsomes [2]): 0.07 pmol/min

COCCN(CCOC)c1nc(C)nc2c(-c3ccc([76Br])cc3Cl)c(C)nn12
Ki [6]: 2 nM

COCC(COC)n1cc(Cl)nc(Nc2c(Cl)cc(OCF)cc2Cl)c1=O
IC50 [3]: 5.4 nM
logD [4]: 3.1

CCC(COC)n1nnc2c(Nc3ccc(O[11CH3])cc3C)nc(C)cc21 (centres undefined)
Ki [6]: 1.7 nM

COCC(COC)n1cc(Br)nc(Nc2c(C)cc(OC)cc2C)c1=O
IC50 [3]: 7.8 nM
logD [4]: 2.8
fraction unbound at 3 h [5]: 0.03

COC[C@@H](C1CC1)n1cc(Cl)nc(Nc2cc(C)c(OCC[18F])cc2C)c1=O
Drug uptake (Blood): Active
Drug uptake (Brain [10]): Not Active
Drug uptake [11]: Active
Drug uptake (Heart): Active
Drug uptake (Lung): Active
Drug uptake (Muscle tissue): Active
Drug uptake (Intestine): Active
Drug uptake (Kidney): Active
Drug uptake (Liver): Active
Drug uptake (Spleen): Active
Drug uptake (Brain [12]): Active
Drug uptake (Brain [13]): Active
